Measurements taken from ChEMBL document CHEMBL4229550, “An antimycobacterial pleuromutilin analogue effective against dormant bacilli” (Bioorg Med Chem, 2018).
≈ marks a conversion by molar mass, not a printed value. Calls of active or inactive are those of the source. No cut-off for these calls is given here.

What was measured:
[1] = system: Streptococcus salivarius; assay: Bactericidal activity against Streptococcus salivarius ATCC 6301 incubated for 24 hrs under aerobic condition by MABA; type: functional; details: ATCC 6301, 24 h
[2] = system: Clostridioides difficile; assay: Bactericidal activity against Clostridium difficile ATCC 700057 incubated for 24 hrs […] by MABA; type: functional; details: ATCC 700057, 24 h
[3] = Selectivity index, ratio of IC50 for African green monkey Vero cells to MIC100 for replicating Mycobacterium tuberculosis H37Rv by MABA; type: toxicity; details: read-out: Selectivity Index
How it was run: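 Vero cells are cultured in EMEM with 10% FBS and exposed for 72 h to 0.78–200 µg/mL. Medium is switched to phenol-red-free EMEM, MTT is added, and formazan is read at 570 nm to give IC50. The selectivity index is Vero IC50 divided by the MABA MIC.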

[4] = system: Enterococcus faecalis; assay: Bactericidal activity against Enterococcus faecalis ATCC 19433 incubated for 24 hrs under aerobic condition by MABA; type: functional; details: ATCC 19433, 24 h
[5] = system: Vero; assay: Cytotoxicity against African green monkey Vero cells assessed as reduction in cell viability after 72 hrs by MTT assay; type: cell-based; details: Chlorocebus sabaeus
How it was run: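 Vero cells were grown in complete EMEM with 10% FBS and exposed for 72 h to 0.78–200 µg/mL. The medium was then swapped for phenol-red-free EMEM and MTT was added. Formazan absorbance was read at 570 nm to give IC50.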

[6] = system: Bacillus subtilis; assay: Antibacterial activity against Bacillus subtilis ATCC 6051 incubated for 24 hrs under aerobic condition by MABA; type: functional; details: ATCC 6051, 24 h, read-out: MIC100
How it was run: (§1)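 Mid-log cultures at OD 0.5 were exposed to serial dilutions under aerobic conditions at 37 °C for 24 h. Resazurin was then added from a 0.08% stock for 1 h. MIC100 was the lowest concentration where the dye stayed blue (pink means growth). Absorbance was also read at 570 and 600 nm.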

[7] = system: Staphylococcus aureus; assay: Bactericidal activity against Staphylococcus aureus BAA 2094 incubated for 24 hrs under aerobic condition by MABA; type: functional; details: BAA 2094, 24 h
[8] = system: Mycobacterium tuberculosis; assay: Antibacterial activity against Mycobacterium tuberculosis; type: functional; details: read-out: MIC100
How it was run: (§2)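 Mtb H37Rv grown in 7H9/OADC at 37 °C with shaking to OD600 0.5. The 0.5-OD culture is exposed aerobically to serial dilutions for 15 days at 37 °C. Resazurin (0.02% stock) is then added for 4 h at 37 °C with shaking.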

[9] = system: Staphylococcus aureus; assay: Antibacterial activity against Staphylococcus aureus BAA 2094 incubated for 24 hrs under aerobic condition by MABA; type: functional; details: BAA 2094, 24 h, read-out: MIC100
How it was run: (§3)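 Resazurin was then added from a 0.08% stock for 1 h. MIC100 was the lowest concentration where the dye stayed blue (pink means growth). Absorbance was also read at 570 and 600 nm.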

[10] = system: Erythrocyte; assay: Hemolytic activity in sheep erythrocytes after 2 hrs; type: ADME, cell-based; details: Ovis aries
How it was run: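 Washed heparinized sheep erythrocytes at 3% in buffer pH 7.4 were treated with 2–200 µg/mL for 2 h at 37 °C with gentle shaking. Triton X-100 (0.01–1%) was the positive control and PEG:H2O diluent the negative control. Released hemoglobin was read at OD540 and % hemolysis calculated against both controls.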

[11] = system: Enterococcus faecalis; assay: Antibacterial activity against Enterococcus faecalis ATCC 19433 incubated for 24 hrs under aerobic condition by MABA; type: functional; details: ATCC 19433, 24 h, read-out: MIC100; how it was run: as §1
[12] = system: Streptococcus pneumoniae; assay: Bactericidal activity against Streptococcus pneumoniae ATCC 6301 incubated for 24 hrs under aerobic condition by MABA; type: functional; details: ATCC 6301, 24 h
[13] = system: Escherichia coli; assay: Antibacterial activity against Escherichia coli ATCC 10798 incubated for 24 hrs under aerobic condition by MABA; type: functional; details: ATCC 10798, 24 h, read-out: MIC100; how it was run: as §1
[14] = Metabolic stability in Sprague-Dawley rat liver microsomes at 500 ng/ml preincubated for 5 mins followed by NADPH addition […] by C-MS/MS analysis; type: ADME, microsome; details: 10 min
[15] = system: Staphylococcus aureus; assay: Bactericidal activity against Staphylococcus aureus BAA 44 incubated for 24 hrs under aerobic condition by MABA; type: functional; details: BAA 44, 24 h
[16] = system: Staphylococcus aureus; assay: Antibacterial activity against Staphylococcus aureus ATCC 25923 incubated for 24 hrs under aerobic condition by MABA; type: functional; details: ATCC 25923, 24 h, read-out: MIC100; how it was run: as §1
[17] = system: Staphylococcus aureus; assay: Bactericidal activity against Staphylococcus aureus incubated for 24 hrs under aerobic condition by MABA; type: functional
[18] = system: Streptococcus salivarius; assay: Antibacterial activity against Streptococcus salivarius […] incubated for 24 hrs under aerobic condition by MABA; type: functional; details: read-out: MIC100; how it was run: as §3
[19] = system: Mycolicibacterium smegmatis; assay: Bactericidal activity against Mycobacterium smegmatis ATCC 607 incubated for 48 hrs under aerobic condition by MABA; type: functional; details: ATCC 607, 48 h
[20] = system: Staphylococcus aureus; assay: Bactericidal activity against Staphylococcus aureus ATCC 25923 incubated for 24 hrs under aerobic condition by MABA; type: functional; details: ATCC 25923, 24 h
[21] = system: Enterococcus faecalis; assay: Antibacterial activity against Enterococcus faecalis ATCC 349 incubated for 24 hrs under aerobic condition by MABA; type: functional; details: ATCC 349, 24 h, read-out: MIC100; how it was run: as §1
[22] = system: Staphylococcus aureus; assay: Antibacterial activity against Staphylococcus aureus incubated for 24 hrs under aerobic condition by MABA; type: functional; details: read-out: MIC100; how it was run: as §3
[23] = system: Escherichia coli; assay: Inhibition of protein translation/transcription in Escherichia coli S30 cell extract at 0.1 ug/ml using circular DNA with pBESTluc after 60 mins by luciferase reporter gene assay; type: functional
How it was run: (§4)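 Coupled transcription/translation used E. coli S30 extract, amino acid mix and premix, with the pBESTluc template carrying firefly luciferase under the tac promoter. Compounds were added in DMSO and reactions were started with DNA. Incubation was 60 min at 37 °C, stopped on ice, and luciferase was read after adding assay substrate.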

[24] = system: Enterococcus faecalis; assay: Bactericidal activity against Enterococcus faecalis ATCC 349 incubated for 24 hrs under aerobic condition by MABA; type: functional; details: ATCC 349, 24 h
[25] = system: Streptococcus pneumoniae; assay: Antibacterial activity against Streptococcus pneumoniae ATCC 6301 incubated for 24 hrs under aerobic condition by MABA; type: functional; details: ATCC 6301, 24 h, read-out: MIC100; how it was run: as §1
[26] = system: Escherichia coli; assay: Bactericidal activity against Escherichia coli ATCC 10798 incubated for 24 hrs under aerobic condition by MABA; type: functional; details: ATCC 10798, 24 h
[27] = system: Klebsiella pneumoniae; assay: Antibacterial activity against Klebsiella pneumoniae ATCC 12019 incubated for 24 hrs under aerobic condition by MABA; type: functional; details: ATCC 12019, 24 h, read-out: MIC100; how it was run: as §1
[28] = system: Acinetobacter baumannii; assay: Bactericidal activity against Acinetobacter baumannii ATCC 19606 incubated for 24 hrs under aerobic condition by MABA; type: functional; details: ATCC 19606 = CIP 70.34 = JCM 6841, 24 h
[29] = system: Staphylococcus aureus; assay: Antibacterial activity against Staphylococcus aureus BAA 1683 incubated for 24 hrs under aerobic condition by MABA; type: functional; details: BAA 1683, 24 h, read-out: MIC100; how it was run: as §1
[30] = system: Mycobacterium tuberculosis; assay: Bactericidal activity against replicating Mycobacterium tuberculosis H37Rv incubated for 15 days under aerobic condition by MABA; type: functional; details: 360 h; how it was run: as §2
[31] = system: Staphylococcus aureus; assay: Bactericidal activity against Staphylococcus aureus BAA 1683 incubated for 24 hrs under aerobic condition by MABA; type: functional; details: BAA 1683, 24 h
[32] = system: Mycolicibacterium smegmatis; assay: Antibacterial activity against Mycobacterium smegmatis ATCC 607 incubated for 48 hrs under aerobic condition by MABA; type: functional; details: ATCC 607, 48 h, read-out: MIC100
How it was run: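 Mid-log culture at OD 0.5 was incubated with serial dilutions aerobically at 37 °C for 48 h. Resazurin was then added from a 0.08% stock for 1 h. MIC100 was the lowest concentration that stayed blue; absorbance was also read at 570/600 nm.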

[33] = system: Acinetobacter baumannii; assay: Antibacterial activity against Acinetobacter baumannii ATCC 19606 incubated for 24 hrs under aerobic condition by MABA; type: functional; details: ATCC 19606 = CIP 70.34 = JCM 6841, 24 h, read-out: MIC100; how it was run: as §1
[34] = system: Escherichia coli; assay: Inhibition of protein translation/transcription in Escherichia coli S30 cell extract at 0.5 ug/ml using circular DNA with pBESTluc after 60 mins by luciferase reporter gene assay; type: functional; how it was run: as §4
[35] = system: Staphylococcus aureus; assay: Antibacterial activity against Staphylococcus aureus BAA 44 incubated for 24 hrs under aerobic condition by MABA; type: functional; details: BAA 44, 24 h, read-out: MIC100; how it was run: as §1
[36] = system: Bacillus subtilis; assay: Bactericidal activity against Bacillus subtilis ATCC 6051 incubated for 24 hrs under aerobic condition by MABA; type: functional; details: ATCC 6051, 24 h
[37] = system: Mycobacterium tuberculosis; assay: Bactericidal activity against Mycobacterium tuberculosis H37Rv at 2 times MIC measured every 24 hrs up to 12 days by time kill assay relative to control; type: functional
How it was run: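 Mid-log H37Rv (OD 0.5) is diluted to OD 0.25 and exposed at MIC, 2×MIC or 4×MIC. Every 24 h cultures are diluted 10- to 10,000-fold and plated on 7H10/OADC agar. Plates are incubated 15 days at 37 °C before colony counts.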

[38] = system: Klebsiella pneumoniae; assay: Bactericidal activity against Klebsiella pneumoniae ATCC 12019 incubated for 24 hrs under aerobic condition by MABA; type: functional; details: ATCC 12019, 24 h

C=C[C@]1(C)C[C@@H](OC(=O)CSC(C)(C)CNC(=O)[C@H](N)CC(C)C)[C@]2(C)[C@H](C)CC[C@]3(CCC(=O)[C@H]32)[C@@H](C)[C@@H]1O
MBC [1]: > 25 µg/mL
MBC [2]: 1.56 µg/mL (≈ 2.69 µM)
selectivity ratio [3]: 16
MBC [4]: 25 µg/mL (≈ 43.2 µM)
IC50 [5]: 25 µg/mL (≈ 43.2 µM)
MIC [6]: 12.5 µg/mL (≈ 21.6 µM)
MBC [7]: > 25 µg/mL
MIC [8]: < 6.25 µg/mL
MIC [9]: > 25 µg/mL
IC50 [10]: > 200 µM
MIC [11]: 12.5 µg/mL (≈ 21.6 µM)
MBC [12]: > 25 µg/mL
MIC [13]: 12.5 µg/mL (≈ 21.6 µM)
Stability [14]: Unstable
MBC [15]: > 25 µg/mL
MIC [16]: > 25 µg/mL
MBC [17]: 0.8 µg/mL (≈ 1.38 µM)
MIC [18]: 6.25 µg/mL (≈ 10.8 µM)
MBC [19]: > 25 µg/mL
MBC [20]: > 25 µg/mL
MIC [21]: > 25 µg/mL
MIC [22]: 0.4 µg/mL (≈ 0.691 µM)
inhibition [23]: Active
MBC [24]: > 25 µg/mL
MIC [25]: 25 µg/mL (≈ 43.2 µM)
MBC [26]: > 25 µg/mL
MIC [27]: 25 µg/mL (≈ 43.2 µM)
MBC [28]: 25 µg/mL (≈ 43.2 µM)
MIC [29]: > 25 µg/mL
MBC [30]: 1.46 µg/mL (≈ 2.52 µM)
MBC [31]: > 25 µg/mL
MIC [32]: 6.25 µg/mL (≈ 10.8 µM)
MIC [33]: 12.5 µg/mL (≈ 21.6 µM)
inhibition [34]: Active
MIC [35]: > 25 µg/mL
MBC [36]: 25 µg/mL (≈ 43.2 µM)
Activity [37]: 100%
MBC [38]: > 25 µg/mL
